Data from the RNAGym collection of RNA variant scans (doi:10.1038/s41586-018-0170-7).

B1: tRNA (parent)
chain: GUUCCGUUGGCGUAAUGGUAACGCGUCUCCCUCCUAAGGAGAAGACUGCGGGUUCGAGUCCCGUACGGAACG

Variants of: B1
Test: yeast fitness, log relative to wild type (ln ratio); higher = fitter; tRNA-Arg(CCU), competitive growth, 37 C, 1 M NaCl
Outline: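 Variants were counted by 125 bp paired-end Illumina sequencing after pools of a combinatorial tRNA-Arg(CCU) library, held on a HIS3 centromeric plasmid in BY4742 lacking the chromosomal gene, grew ~6.5 generations (~26.5 h) in SC-HIS 1M NaCl at 37 °C. Each genotype's fitness is the natural log of its generations relative to the wild type's. Generations were OD-scaled log2 output/input frequencies, inverse-variance weighted over replicates.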

| Variant | yeast fitness (ln) |
| --- | --- |
| G6A A43C C46U | -0.143 |
| G1A G6U C66U | -0.126 |
| U2G G6A A43C A69G A70G C71U | -0.233 |
| G1A U2G G6U C27U A43C C66U A70U | -0.47 |
| G1A U2G C27U C46U C66A A70G | -0.195 |
| G1A U2G C46U C66U A70G | -0.148 |
| U2C G6A A43C A69G C71U | -0.179 |
| U2C G6A C27U A69G A70U | -0.115 |
| G1A U2G G6U A69G A70U | -0.278 |
| G1A C27U A43C C46U C66U A70U C71U | -0.469 |
| U2G C46U C66A A70G | -0.0687 |
| G1A G6A A69G A70G | -0.104 |
| U2G C27U C46U C66A A70G C71U | -0.228 |
| U2G C27U A43C A70G | -0.178 |
| G1A G6A C27U C66U A70U | -0.431 |
| G1A U2C C27U C46U C66A A70U | 0.02 |
| G6A A43C C66U A69G A70G | -0.35 |
| G1A U2G A43C C46U C66A A70U C71U | -0.168 |
| U2G G6U C27U A43C A70U C71U | -0.324 |
| G1A U2G G6U C27U C46U C66A A70U C71U | -0.0752 |
| G6A A43C C46U C66A A70U | -0.119 |
| G1A U2C A69G A70U | -0.00637 |
| G1A U2C G6A C66A A70G C71U | -0.127 |
| G1A C27U C46U A69G C71U | -0.047 |

| Variant | yeast fitness (ln) |
| --- | --- |
| U2C G6U C27U A43C C46U A70G C71U | -0.132 |
| G1A U2G G6U C27U A43C C46U A70G C71U | -0.426 |
| G1A U2G G6A C27U C46U A70G C71U | -0.244 |
| U2G C66U | -0.0538 |
| G6U C27U A43C C66A A69G A70G C71U | -0.338 |
| G1A U2C G6U C27U A43C C46U A69G A70G C71U | -0.267 |
| C27U A43C C46U C66U A70G | -0.115 |
| U2C C27U C46U C66A | -0.143 |
| U2C G6A A43C C46U | -0.0201 |
| G1A G6U C27U C46U C66U A70U C71U | -0.438 |
| G6U C27U C46U A70G | -0.15 |
| U2G G6A C27U A43C C46U C66U A69G A70U | -0.292 |
| U2C G6U A43C C71U | -0.117 |
| G1A G6U C27U A43C A70G C71U | -0.426 |
| U2G G6U C27U C66U A69G C71U | -0.427 |
| U2G C27U A43C C46U | -0.0622 |
| U2G G6U C27U A43C C46U A69G A70G | -0.242 |
| G1A U2G C27U A69G A70U C71U | -0.386 |
| G6A C27U C66A A70G C71U | -0.364 |
| G1A U2G C27U C66A A70G | -0.25 |
| U2C C27U A43C C66U A69G A70U C71U | -0.476 |
| G1A U2C G6U C27U A43C C46U A69G A70G | -0.297 |
| U2G G6A C66U A70G | -0.0683 |
| U2C A43C C66U A70G C71U | -0.346 |

| Variant | yeast fitness (ln) |
| --- | --- |
| G1A U2G G6U A43C C46U C66A A69G A70U C71U | -0.314 |
| G1A U2G G6U C27U A43C C46U C66A A70G C71U | -0.369 |
| G6U C46U C66A A70G C71U | -0.15 |
| G1A U2G G6A C66U A69G A70G | -0.282 |
| G1A C27U A43C C66A A70U C71U | -0.423 |
| U2C G6A A43C A70G C71U | -0.129 |
| G1A U2G C27U C46U C66U | -0.185 |
| U2G G6A C27U A43C C46U C66U A69G A70U C71U | -0.433 |
| U2G G6U A43C C46U A69G A70G C71U | -0.223 |
| U2G C27U A43C C46U A69G A70U | -0.0275 |
| U2G C27U A43C C46U A69G | -0.0569 |
| U2G C66U A70U C71U | -0.543 |
| U2C G6U C27U C46U C66U A69G A70G C71U | -0.493 |
| G6U A43C C66U A70U C71U | -0.481 |
| G1A U2G G6A C27U C46U C66U | -0.258 |
| U2C G6U A43C C46U C66A A70U | -0.21 |
| U2G C27U A43C C46U C66U C71U | -0.292 |
| C66U A70G | -0.0949 |
| C27U C66A A70U | -0.0748 |
| G1A G6A C46U C66U A70G | -0.189 |
| A43C C66U A69G C71U | -0.436 |
| U2C G6A C27U A43C C46U C66A A70G C71U | -0.0721 |
| U2C G6U C27U C46U C66A C71U | -0.0782 |
| C46U | 0.0114 |

| Variant | yeast fitness (ln) |
| --- | --- |
| U2C G6A A69G A70G | -0.0526 |
| G1A G6U A43C C46U A69G A70U C71U | -0.434 |
| C46U C66U A69G A70U C71U | -0.332 |
| G1A G6A A43C C46U C66U C71U | -0.0152 |
| G1A U2G G6U C27U A43C C46U C66U A69G A70U | -0.451 |
| G1A U2G A43C C46U C71U | -0.115 |
| U2C G6A A43C C46U C66U A70U | -0.209 |
| G1A G6U C27U A43C C46U C66U | -0.475 |
| G1A U2G G6A A70G | -0.16 |
| G1A U2C C27U A43C C46U A69G A70G | -0.178 |
| U2C C27U A69G A70G C71U | -0.0353 |
| G1A U2G G6U A43C C46U C66U A69G C71U | -0.393 |
| G1A U2G C66U A70U | -0.131 |
| G1A U2G G6U C66A A70U | -0.329 |
| G6U C71U | -0.261 |
| G1A U2C A69G A70G C71U | -0.0058 |
| U2C G6U A43C C46U C66A A69G A70G | -0.0147 |
| G1A G6A A43C C46U C66A A70U | -0.143 |
| G1A U2C G6U C27U A43C C46U A70G | -0.207 |
| U2C C46U C66U A70U C71U | -0.155 |
| U2G G6A C27U A43C A69G C71U | -0.391 |
| G6U C27U C46U C66A A69G A70U C71U | -0.328 |
| G1A U2C C27U C46U C66U A69G A70G C71U | -0.174 |
| C66A A70U C71U | -0.0544 |

| Variant | yeast fitness (ln) |
| --- | --- |
| U2G G6A C66A | -0.111 |
| U2G G6U C27U C66A A69G A70U | -0.0809 |
| G1A U2G C46U | -0.0473 |
| G1A G6U C27U A43C C46U C66A A70G | -0.319 |
| G6U C27U C46U C66A A70U C71U | -0.213 |
| U2G G6U C27U C46U C66A A69G A70U C71U | -0.314 |
| U2C G6U A43C C46U A69G A70U C71U | -0.393 |
| G1A U2C G6A C46U C66U A69G A70G | -0.0859 |
| G1A A43C C46U C66A A69G C71U | -0.216 |
| G1A U2G G6A C27U A43C C66U A70U | -0.236 |
| A43C C66U A70U C71U | -0.358 |
| U2G G6A C27U A43C C46U C66U A70G | -0.143 |
| G1A U2C A43C C46U C66U A69G A70G C71U | -0.417 |
| U2G G6U C27U A43C C46U C66U A70U | -0.227 |
| G1A U2G C46U C66U C71U | -0.117 |
| C27U A43C C46U A69G C71U | -0.207 |
| U2C G6U A43C C46U C66A C71U | -0.077 |
| U2C G6U C27U C46U C71U | -0.235 |
| G1A U2G G6A C46U C71U | -0.247 |
| G1A U2C C66U A69G A70G C71U | -0.055 |
| G1A U2C G6U C27U C66U A70G C71U | -0.496 |
| U2C G6A A69G A70U C71U | -0.174 |
| U2G A43C C66A A69G A70U C71U | -0.28 |
| G6A A43C C46U C66U A69G C71U | -0.558 |

| Variant | yeast fitness (ln) |
| --- | --- |
| C66A C71U | -0.0269 |
| G1A G6U C46U C66U A70U C71U | -0.298 |
| G6U C66A | 0.000896 |
| G6U C27U A70U C71U | -0.27 |
| G1A G6U C27U A43C C66A A69G A70U C71U | -0.281 |
| G1A U2C G6A A43C C46U C66U A70G | -0.0356 |
| G1A U2G G6U C46U A70U | -0.246 |
| G1A U2G G6U A43C C46U A70U C71U | -0.226 |
| G6A C66U A69G A70U C71U | -0.447 |
| G1A C46U C66A A70G | -0.0981 |
| U2G A43C A69G A70U C71U | -0.382 |
| U2C G6A C66U A70U | -0.0364 |
| C27U A43C C46U C71U | -0.0385 |
| G1A C66U A69G C71U | -0.515 |
| G1A U2G G6A C27U A43C C46U A70G | -0.224 |
| U2C G6U C27U A70G C71U | -0.309 |
| U2C G6A A43C C66U A70G | -0.0213 |
| G1A U2C G6U C71U | -0.159 |
| G1A U2G G6A A43C C46U C66U A69G A70U C71U | -0.425 |
| U2C C27U A43C C66U A69G A70G | -0.332 |
| G6A C27U A43C C46U A69G A70U C71U | -0.441 |
| G1A G6U C27U A43C C66U A70U | -0.381 |
| C27U A43C C46U C66A C71U | -0.173 |
| U2G G6A A43C C66A A70U C71U | -0.33 |

| Variant | yeast fitness (ln) |
| --- | --- |
| G1A G6A C66U A69G A70U | -0.102 |
| U2C A43C C66A A70G C71U | -0.11 |
| U2G G6A C27U C46U C66U C71U | -0.17 |
| G1A C27U A43C | -0.163 |
| G1A G6U C66U A70G C71U | -0.272 |
| G1A U2C C27U A43C C71U | -0.0487 |
| U2C C27U C46U A69G A70U C71U | -0.216 |
| G1A G6A C27U A43C C46U C66U A70U C71U | -0.413 |
| U2C G6A C27U C46U A70U C71U | -0.123 |
| G1A U2C G6A C27U C66U A69G A70G C71U | -0.0671 |
| G6U C27U A43C A70U C71U | -0.445 |
| U2C G6U A43C C46U | -0.0413 |
| G1A G6U A43C C46U C71U | -0.174 |
| U2G G6U A43C A70U C71U | -0.215 |
| U2G G6A C27U A43C C66U C71U | -0.373 |
| G1A C66U | -0.0546 |
| G1A C66A A70U | -0.0714 |
| G1A A69G | -0.141 |
| U2C A43C A70G | -0.00562 |
